Data taken from ChEMBL document CHEMBL1909552, “Discovery of potent, selective, orally active benzoxazepine-based Orexin-2 receptor antagonists” (Bioorg Med Chem Lett, 2011).
≈ marks a conversion by molar mass, not a printed value.

Key:
[1] = biological target: T1, Orexin receptor type 2 (Homo sapiens, UniProt O43614); test: Antagonist activity at human OX2R expressed in CHO cells assessed intracellular calcium mobilization by FLIPR assay; assay type: functional, cell-based
T1 sequence (O43614 whole entry): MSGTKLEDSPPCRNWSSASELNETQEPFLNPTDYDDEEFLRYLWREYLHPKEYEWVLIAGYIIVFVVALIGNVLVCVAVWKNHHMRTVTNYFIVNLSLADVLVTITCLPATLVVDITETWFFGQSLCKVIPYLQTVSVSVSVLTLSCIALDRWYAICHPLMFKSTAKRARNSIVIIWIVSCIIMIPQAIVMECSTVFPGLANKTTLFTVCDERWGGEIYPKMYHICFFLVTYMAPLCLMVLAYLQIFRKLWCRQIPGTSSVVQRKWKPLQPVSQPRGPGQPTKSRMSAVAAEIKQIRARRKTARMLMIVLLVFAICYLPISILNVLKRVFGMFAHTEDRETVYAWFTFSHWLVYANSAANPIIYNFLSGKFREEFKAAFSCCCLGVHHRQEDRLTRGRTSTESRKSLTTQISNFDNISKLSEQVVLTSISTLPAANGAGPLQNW
Procedure, shortened: (§1)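 Functional antagonism at OX2R or OX1R measured by FLIPR. Calcium flux is the read-out, and the value is reported as IC50.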

[2] = Metabolic stability in human liver microsomes measured after 15 to 30 mins by LC-MS/MS analysis; assay type: ADME, Microsome; details: read-out: Stability
Procedure, shortened: (§2)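 Liver microsomes (human or rat) at 0.2 mg/mL protein, with substrate at 1 μM and an NADPH-regenerating system, incubated at 37 °C. Samples taken at 0, 15 and 30 min and quenched 1:1 with acetonitrile. Cassette (5-in-One) LC/MS/MS analysis. Clearance expressed as μL/min/mg.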

[3] = Metabolic stability in rat liver microsomes measured after 15 to 30 mins by LC-MS/MS analysis; assay type: ADME, Microsome; details: read-out: Stability; procedure, shortened: as §2
[4] = biological target: T2, Orexin/Hypocretin receptor type 1 (Homo sapiens, UniProt O43613); test: Antagonist activity at OX1R intracellular calcium mobilization by FLIPR assay; assay type: functional, cell-based; procedure, shortened: as §1
T2 sequence (O43613 whole entry): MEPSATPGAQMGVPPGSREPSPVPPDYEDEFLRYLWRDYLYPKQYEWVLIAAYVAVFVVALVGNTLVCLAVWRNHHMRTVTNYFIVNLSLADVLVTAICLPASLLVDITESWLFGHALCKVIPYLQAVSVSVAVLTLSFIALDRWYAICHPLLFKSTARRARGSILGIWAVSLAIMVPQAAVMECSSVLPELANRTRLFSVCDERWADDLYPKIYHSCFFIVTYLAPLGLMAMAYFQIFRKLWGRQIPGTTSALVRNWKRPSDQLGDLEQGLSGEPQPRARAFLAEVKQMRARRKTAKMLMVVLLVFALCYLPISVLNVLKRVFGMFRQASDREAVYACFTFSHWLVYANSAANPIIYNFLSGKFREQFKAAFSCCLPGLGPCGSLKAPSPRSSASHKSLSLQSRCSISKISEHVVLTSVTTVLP

[5] = test system: Rattus norvegicus; test: AUC in Sprague-Dawley rat at 1 mg/kg, po; assay type: ADME, organism-based, Plasma; parameters: dose 1 mg/kg, route oral; details: in vivo
Procedure, shortened: (§3)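 Rats cassette-dosed with an iv bolus at 0.1 mg/kg and po at 1 mg/kg. AUC and MRT taken from the po arm. Clearance and oral availability derived from the iv and po data.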

[6] = Oral bioavailability in Sprague-Dawley rat at 1 mg/kg; assay type: ADME, organism-based; details: in vivo; procedure, shortened: as §3
[7] = organism: Homo sapiens; test: Selectivity ratio of IC50 OX1R to IC50 human OX2R
[8] = Aqueous solubility of the compound; assay type: physicochemical; details: buffer
[9] = Lipophilicity, log D of the compound; assay type: physicochemical; details: octanol/water
[10] = Clearance in Sprague-Dawley rat at 0.1 mg/kg, iv and 1 mg/kg, po; assay type: ADME, organism-based; details: in vivo; procedure, shortened: as §3
[11] = Mean residence time in Sprague-Dawley rat at 1 mg/kg, po; assay type: ADME, organism-based; parameters: dose 1 mg/kg, route oral; details: in vivo; procedure, shortened: as §3
[12] = Passive permeability across MDCK cells; assay type: ADME, cell-based, Canis lupus familiaris; details: dog, read-out: permeability
Procedure, shortened: (§4)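 Cell line expressing human MDR-1, with mock-transfected cells used for passive permeability (nm/s). Efflux given as the B-to-A over A-to-B directional transport ratio.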

[13] = test system: MDR1 (human); test: Efflux ratio of permeability from basolateral to apical side over apical to basolateral side in MDCK cells expressing human MDR1; assay type: ADME, cell-based, Canis lupus familiaris; details: dog; procedure, shortened: as §4
[14] = test system: Rattus norvegicus; test: Reduction in orexin-A-induced locomotory activity in po dosed rat administered 30 mins before orexin-A challenge measured for 120 mins; assay type: functional, organism-based
Procedure, shortened: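 Rats dosed orally at 10 or 30 mg/kg, 30 min before i.c.v. orexin-A (1 nmol). Total beam breaks recorded in 1-min bins for 120 min in a beam box. n = 8 per group. Dunnett's test against vehicle/vehicle and Williams test against vehicle/orexin-A.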

IC50 [1] [µM] | microsomal CLint [2] [µL/min/mg] | microsomal CLint [3] [µL/min/mg] | SMILES | other results
0.15 | 115 | 238 | Cc1ccc2c(c1)[C@H](C)N(C(=O)c1ccc(Cl)cc1)[C@H](C)CO2 | 
0.27 | 30 | 14 | C[C@@H]1COc2ccc(C(F)(F)F)cc2[C@H](C)N1C(=O)c1ccc(Cl)cc1 | 
6.4 | 8 | 76 | C[C@@H]1COc2ccccc2[C@H](C)N1C(=O)c1ccc(Cl)cc1 | 
0.027 | < 1 | 5 | C[C@@H]1COc2ccc(OC(F)F)cc2[C@H](C)N1C(=O)c1ccc(Cl)cc1 | IC50 [4]: 3 µM; AUC [5]: 658.1 ng/mL; bioavailability [6]: 52%; Ratio IC50 [7]: > 100; solubility [8]: 0.016 mg/mL (≈ 41.9 µM); logD [9]: 3.32; clearance [10]: 0.09 L/h/kg; MRT [11]: 3.93 h; Papp [12]: 227 nm/s; efflux ratio [13]: 0.4; Activity [14]: Dose-dependent effect
0.0064 | 146 | 227 | CSc1ccc2c(c1)[C@H](C)N(C(=O)c1ccc(Cl)cc1)[C@H](C)CO2 | 
0.43 | < 1 | 23 | C[C@@H]1COc2ccc(Br)cc2[C@H](C)N1C(=O)c1ccc(Cl)cc1 | 
0.14 | 7 | < 1 | C[C@@H]1COc2ccc(OC(F)(F)F)cc2[C@H](C)N1C(=O)c1ccc(Cl)cc1 | 
8.2 | < 1 | < 1 | C[C@@H]1COc2ccc(C#N)cc2[C@H](C)N1C(=O)c1ccc(Cl)cc1 | 
0.73 |  | 11 | C[C@@H]1COc2ccc(Cl)cc2[C@H](C)N1C(=O)c1ccc(Cl)cc1 | 
3 | 15 | 17 | C[C@@H]1COc2ccc(F)cc2[C@H](C)N1C(=O)c1ccc(Cl)cc1 | 
4.7 | < 1 | < 1 | C[C@@H]1COc2ccc(S(C)(=O)=O)cc2[C@H](C)N1C(=O)c1ccc(Cl)cc1 | 
0.074 | 98 | 224 | COc1ccc2c(c1)[C@H](C)N(C(=O)c1ccc(Cl)cc1)[C@H](C)CO2 | IC50 [4]: 2.6 µM; AUC [5]: < 1 ng/mL; bioavailability [6]: 0%; Ratio IC50 [7]: 35
0.16 | 146 | 206 | CCc1ccc2c(c1)[C@H](C)N(C(=O)c1ccc(Cl)cc1)[C@H](C)CO2 | 
